Active and inactive are the calls of the source. The calls are words filed in the database; no cut-off is given here.
What was measured:
A549 = assay: Antiproliferative activity against human A549 cells after 48 hrs by CCK8 assay; assay type: functional, cell-based; conditions: A549, 48 h
Summary of the method: (§1)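 Cells seeded at 6 × 10^3 cells/well and left 12 h at 37 °C, 5% CO2. Medium then replaced with serial compound dilutions, bortezomib as positive control. After 48 h, CCK-8 added for 4 h and absorbance read at 450 nm. Three repeats; IC50 from normalized nonlinear regression of inhibition curves.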

K562 = assay: Antiproliferative activity against human K562 cells after 48 hrs by CCK8 assay; assay type: functional, cell-based; conditions: K562, 48 h; summary of the method: as §1
BXPC-3 = assay: Antiproliferative activity against human BxPC3 cells after 48 hrs by CCK8 assay; assay type: functional, cell-based; conditions: BXPC-3, 48 h; summary of the method: as §1
[1] = Hemolytic activity against rabbit erythrocytes assessed as hemolysis at 100 uM measured after 1 hr; assay type: ADME, cell-based, Oryctolagus cuniculus, Erythrocyte; conditions: read-out: Activity
Summary of the method: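 Rabbit erythrocytes pelleted at 3000 rpm for 10 min, washed twice and resuspended in PBS. Mixed 1:1 with 200 μM compound solution in PBS, 1 h at 37 °C. PBS served as 0% and 1% Triton X-100 as 100% hemolysis. After centrifugation, supernatant hemoglobin read at 540 nm; % hemolysis calculated relative to the Triton and PBS controls.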

[2] = Antiproliferative activity against HEK293T cells after 48 hrs by CCK8 assay; assay type: cell-based, HEK-293T; conditions: human, read-out: LC50
[3] = Selectivity index, ratio of IC50 for HUVEC to IC50 for human AGS cells; assay type: toxicity; conditions: HUVEC versus AGS cells, read-out: Ratio IC50
[4] = Selectivity index, ratio of IC50 for human LO2 cells to IC50 for human AGS cells; assay type: toxicity; conditions: LO2 cells versus AGS cells, read-out: Ratio IC50
[5] = molecular target: T1, NEDD8 activating enzyme (Homo sapiens) (UniProt Q8TBC4+Q13564); assay: Inhibition of NAE-mediated CRL neddylation in human AGS cells assessed as increase in p27 level up to 10 uM after 24 hrs by Western blot analysis; assay type: cell-based
Summary of the method: (§2)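 AGS cells given 2, 4, 6, 8 or 10 μM compound or 0.1% DMSO for 24 h, washed in ice-cold PBS and lysed in RIPA on ice. Equal protein loads run by SDS-PAGE: non-reducing for NEDD8/SUMO/Ub conjugates, reducing for p27, NRF2, CDT1 and cleaved caspase-3. Blotted to PVDF with primary antibody overnight at 4 °C and HRP secondary, ECL detection, densitometry. Three repeats.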

[6] = molecular target: T1, NEDD8 activating enzyme (Homo sapiens); assay: Inhibition of NAE-mediated CRL neddylation in human AGS cells assessed as increase in NRF2 level up to 10 uM after 24 hrs by Western blot analysis; assay type: cell-based; summary of the method: as §2
AGS [7] = assay: Inhibition of UAE in human AGS cells assessed as reduction in Ubc10-Ub conjugation level at 2 to 10 uM after 24 hrs by Western blot analysis; assay type: cell-based
Summary of the method: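 AGS cells (Ham's F12/10% FBS) exposed to 2, 4, 6, 8 or 10 µM compound, or 0.1% DMSO, for 24 h. RIPA lysates of equal protein run on non-reducing SDS-PAGE. Western blot for Ubc10-Ub or USE1-Ub, with densitometry. Three repeats.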

[8] = molecular target: Protein kinase C alpha type (Homo sapiens) (UniProt P17252); assay: Inhibition of PKCalpha (unknown origin) at 30 uM relative to control
[9] = molecular target: Cyclin-dependent kinase 1 (Homo sapiens) (UniProt P06493); assay: Inhibition of CDK1 (unknown origin) at 30 uM relative to control
Sequence of Cyclin-dependent kinase 1 (Homo sapiens) (P06493 whole entry, looked up): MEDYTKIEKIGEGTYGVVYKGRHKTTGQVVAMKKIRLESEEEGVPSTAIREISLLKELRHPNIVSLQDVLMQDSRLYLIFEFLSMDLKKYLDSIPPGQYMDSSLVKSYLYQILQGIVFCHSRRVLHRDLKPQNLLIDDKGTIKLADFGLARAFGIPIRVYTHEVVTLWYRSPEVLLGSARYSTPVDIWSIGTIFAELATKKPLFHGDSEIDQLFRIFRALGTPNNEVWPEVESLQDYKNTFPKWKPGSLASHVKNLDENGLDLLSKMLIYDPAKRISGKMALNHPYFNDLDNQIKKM

[10] = molecular target: Epidermal growth factor receptor (Homo sapiens) (UniProt P00533); assay: Inhibition of EGFR (unknown origin) at 30 uM relative to control
Sequence of Epidermal growth factor receptor (Homo sapiens) (P00533 whole entry): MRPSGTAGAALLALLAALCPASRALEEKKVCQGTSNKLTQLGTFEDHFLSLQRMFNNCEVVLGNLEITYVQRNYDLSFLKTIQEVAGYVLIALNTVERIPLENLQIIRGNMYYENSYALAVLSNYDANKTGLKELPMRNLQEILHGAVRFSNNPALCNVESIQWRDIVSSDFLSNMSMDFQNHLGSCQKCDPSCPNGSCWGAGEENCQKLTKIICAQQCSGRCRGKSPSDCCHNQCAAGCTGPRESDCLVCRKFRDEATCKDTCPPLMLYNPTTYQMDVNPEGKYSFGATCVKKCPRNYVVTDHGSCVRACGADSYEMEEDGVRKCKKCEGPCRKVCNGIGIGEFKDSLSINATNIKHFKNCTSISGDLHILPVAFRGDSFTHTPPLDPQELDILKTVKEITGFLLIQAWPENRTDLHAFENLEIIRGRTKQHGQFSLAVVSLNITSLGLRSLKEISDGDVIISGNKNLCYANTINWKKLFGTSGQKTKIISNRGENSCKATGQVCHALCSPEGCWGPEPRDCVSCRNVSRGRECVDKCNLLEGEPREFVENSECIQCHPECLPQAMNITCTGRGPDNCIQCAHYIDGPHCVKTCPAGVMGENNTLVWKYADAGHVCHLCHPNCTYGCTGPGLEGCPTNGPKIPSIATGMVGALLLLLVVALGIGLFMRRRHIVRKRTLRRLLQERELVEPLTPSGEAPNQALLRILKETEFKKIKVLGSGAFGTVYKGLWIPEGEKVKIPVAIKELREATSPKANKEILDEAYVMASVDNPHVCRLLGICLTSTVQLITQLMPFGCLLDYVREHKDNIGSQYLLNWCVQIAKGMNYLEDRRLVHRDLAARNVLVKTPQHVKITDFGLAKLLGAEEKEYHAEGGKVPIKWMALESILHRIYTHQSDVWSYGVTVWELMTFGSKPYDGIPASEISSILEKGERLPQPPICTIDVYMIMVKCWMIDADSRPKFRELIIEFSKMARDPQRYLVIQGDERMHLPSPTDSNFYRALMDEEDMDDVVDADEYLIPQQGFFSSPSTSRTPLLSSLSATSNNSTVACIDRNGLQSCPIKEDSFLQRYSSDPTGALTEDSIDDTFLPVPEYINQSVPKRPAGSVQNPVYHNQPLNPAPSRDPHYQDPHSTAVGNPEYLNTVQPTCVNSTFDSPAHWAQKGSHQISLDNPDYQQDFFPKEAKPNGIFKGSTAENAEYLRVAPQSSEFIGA

Homo sapiens = species on record: Homo sapiens; assay: Inhibition of UAE (unknown origin) assessed as reduction in Ubc10-Ub conjugation level up to 10 uM pretreated for 10 mins followed by Mg2+ and ATP addition measured after 60 mins by Western blot analysis
Summary of the method: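 Cell-free assay with UAE 2.5 µM, Ub 250 µM and E2 Ubc10 50 µM (stock concentrations) plus inhibitor, preincubated 10 min at 37 °C. Reaction started with 10 mM Mg2+/ATP (stock), run 60 min at 37 °C, quenched with EDTA. Non-reducing 15% SDS-PAGE, Ubc10-Ub thioester detected by western blot. No-ATP negative control.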

AGS [11] = assay: Induction of apoptosis in human AGS cells assessed as live cells at 4 uM after 36 hrs by Annexin-V-FITC/propidium iodide staining based flow cytometry (reference value: 92.84%); assay type: functional
AGS [12] = assay: Induction of apoptosis in human AGS cells assessed as early apoptotic cells at 4 uM after 36 hrs by Annexin-V-FITC/propidium iodide staining based flow cytometry (reference value: 4.44%); assay type: functional
AGS [13] = assay: Induction of apoptosis in human AGS cells assessed as necrotic cells at 4 uM after 36 hrs by Annexin-V-FITC/propidium iodide staining based flow cytometry (reference value: 1.01%); assay type: functional
AGS [14] = assay: Induction of apoptosis in human AGS cells assessed as early apoptotic cells at 6 uM after 36 hrs by Annexin-V-FITC/propidium iodide staining based flow cytometry (reference value: 4.44%); assay type: functional
AGS [15] = assay: Induction of apoptosis in human AGS cells assessed as early apoptotic cells at 8 uM after 36 hrs by Annexin-V-FITC/propidium iodide staining based flow cytometry (reference value: 4.44%); assay type: functional
AGS [16] = assay: Cell cycle arrest in human AGS cells assessed as accumulation at G1 phase at 4 uM after 4 to 48 hrs by propidium iodide staining based flow cytometry (reference value: 22.82%); assay type: functional
Summary of the method: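 AGS cells seeded at 1 × 10^5/well and attached 24 h at 37 °C, 5% CO2. Exposed to 4 μM compound for varying times, then fixed in 70% ethanol at −20 °C overnight. Stained with PI/RNase buffer 15–20 min in the dark; 20000 cells per sample read by flow cytometry (488 nm excitation, FL-3 630 nm). Three repeats.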

AGS [17] = assay: Synergistic antiproliferative activity against human AGS cells assessed as combination index constant at 1.25 uM after 48 hrs in presence of 5 nM BTZ by CCK8 assay; assay type: functional
Summary of the method: (§3)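 AGS cells at 6×10^3/well attached for 12 h, then exposed for 48 h to compound, bortezomib, or both at set concentrations. CCK-8 added for 4 h, then OD read at 450 nm. Inhibition rates E used for q = E(combo)/(E1+E2−E1×E2). Triplicate experiments.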

AGS [18] = assay: Synergistic antiproliferative activity against human AGS cells assessed as combination index constant at 1.25 uM after 48 hrs in presence of 7.5 nM BTZ by CCK8 assay; assay type: functional; summary of the method: as §3
AGS [19] = assay: Synergistic antiproliferative activity against human AGS cells assessed as combination index constant at 1.5 uM after 48 hrs in presence of 7.5 nM BTZ by CCK8 assay; assay type: functional; summary of the method: as §3
AGS [20] = assay: Synergistic antiproliferative activity against human AGS cells assessed as combination index constant at 1 uM after 48 hrs in presence of 10 nM BTZ by CCK8 assay; assay type: functional; summary of the method: as §3
AGS [21] = assay: Synergistic antiproliferative activity against human AGS cells assessed as combination index constant at 1.5 uM after 48 hrs in presence of 10 nM BTZ by CCK8 assay; assay type: functional; summary of the method: as §3

For O=c1cc(-c2ccc(-c3ccccc3)cc2)c2ccc(N3CCC(NCCc4ccccc4)CC3)cc2o1, the IC50 (A549) was 2140 nM, the IC50 (K562) was 2450 nM and the IC50 (BXPC-3) was 2800 nM. It also gave a hemolysis at 1 h, 100 µM [1] of under 10%, a CC50 at 48 h [2] of 12900 nM and a selectivity ratio [3] of 14 to 18. For the same compound, the selectivity ratio [4] was 14 to 18, the inhibition [5] was “Active” and the inhibition [6] was “Active”. For the same compound, the inhibition (AGS [7]) was “Active”, the inhibition [8] was 11.5% and the inhibition [9] was -1.18%. The inhibition [10] was 2.77%, the inhibition (Homo sapiens) was “Active” and the Activity (AGS [11]) was 80.7%. It also gave an Activity (AGS [12]) of 7.77%, an Activity (AGS [13]) of 1.03% and an Activity (AGS [14]) of 45.91%. The Activity (AGS [15]) was 50.39%, the Activity (AGS [16]) was 48.88% and the CI (AGS [17]) was 4.34. The CI (AGS [18]) was 3.1, the CI (AGS [19]) was 1.05 and the CI (AGS [20]) was 1.14. It also gave a CI (AGS [21]) of 1.35.
